# The source made the active and inactive calls.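 The calls were made as follows, unless noted: active = inhibition of the reporter signal at or above 50%; inactive = inhibition below 50%.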
# Legend:
# [1] = inhibitors of TNFa-induced NFkB p65 translocation, primary screen, imaging, HUVEC, MLSMR starter and 10KST1 sets (AID 438;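 active = inhibition above 20% together with a positive visual image hit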;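 also: compound added about 3h40 before a 20 min TNFalpha stimulation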;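 as to inhibition: signal is the nuclear over cytoplasmic p65 intensity ratio per well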); conditions: HUVEC TNFa-induced p65 nuclear translocation; cell count: measured here: nuclei count (cytotoxicity indicator), at 2.08 µM; inhibition: at 2 µM, stronger effect = higher value, 0% TNFa-plus-vehicle, 100% no-TNFa wells
# [2] = reduction of polyQ htt aggregates in cells – imaging, exon1htt(103Q)mCFP cells, high-content imaging, primary screen (AID 483;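 active = visual image review flags a hit and inhibition of aggregation exceeds 20%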;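 also: compound exposure lasted 3 days before fixation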;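 as to nuclei count: percent of the per-plate median nuclei count of sample wells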); conditions: exon1htt(103Q)mCFP cell line, aggregate imaging, at 2 µM; inhibition of aggregation: stronger effect = higher value; nuclei count: measured here: cell count, toxicity
# [3] = endothelial E-selectin expression blockers – imaging, HUVEC, immunofluorescence, MLSMR starter and 10KST1 sets, primary screen (AID 487;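 active = visually confirmed hit in the image check and inhibition above 20%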;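 as to inhibition: signal is fraction of cell area covered by stained E-selectin grains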;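 as to nuclei count: 100% = median nuclei count of all wells on the same plate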); conditions: HUVEC TNFalpha-induced E-selectin immunofluorescence imaging, at 2 µM; inhibition: stronger effect = higher value; nuclei count: measured here: cell number, toxicity
# [4] = molecular target: Voltage-gated potassium channel subunit beta-2 (Rattus norvegicus) (UniProt P62483); assay: inhibitors of rat Kvbeta2 reductase activity – biochemical, NADPH fluorescence, primary screen (AID 622;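 active = fluorescence slope higher than the sample average by over 3 SD, cut at about -0.22 in these data, passing the limit was not always enough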;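 also: slope of raw intensity against log time taken from 70 to 1610 s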); conditions: recombinant KvBeta, 4-cyanobenzaldehyde reduction, at 10 µM, stronger effect = higher value
# [5] = molecular target: Voltage-gated potassium channel subunit beta-2 (Rattus norvegicus) (UniProt P62483); assay: enhancers of rat Kvbeta2 NADPH turnover – biochemical, NADPH fluorescence, primary screen (AID 623;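 active = NADPH fluorescence slope more negative than the mean of all samples by about 3 SD, 99.7% confidence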;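 also: fluorescence intensity change per second fitted from 20 to 320 s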); conditions: Recombinant KvBeta, NADPH fluorescence decrease slope, 10 min; at 10 µM; stronger effect = lower value
# [6] = molecular target: Muscarinic acetylcholine receptor M4 (Homo sapiens) (UniProt P08173); assay: M4-linked GIRK flux change, two-sided – cell-based, HEK293 M4/GIRK, thallium flux, BTC-AM, M4 allosteric agonist project, primary screen (AID 625;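 active = fluorescence slope after compound addition differing from the mean of all tested samples at 99.7% confidence, mostly higher but some lower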;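 also: thallium influx through GIRK channels coupled to M4 in HEK293 cells with BTC-AM dye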); conditions: at 10 µM, actives lie on both sides
# Procedure, shortened: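 Material – HEK293 cells with M4 receptor and GIRK channels · Buffer or medium – pH 7.3 thallium assay buffer · Doses – one dose, 10 µM final · Timing – cells overnight at 37 °C, BTC-AM loading 1 h, reads 2 min total · Measured by – kinetic fluorescence with BTC-AM dye · Controls – carbachol and DMSO controls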
# [7] = blockers of RIG-like receptor reporter activation – cell-based, Sendai virus stimulus, luciferase, 10K MLSCN set, TLR/RLR signaling modifier project, primary screen (AID 602276;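 active = inhibition at or above 50% at 10 µM; inactive = inhibition below 50%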;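 also: firefly luciferase from ISG56 promoter only with Renilla not read in this screen; 0% = Sendai virus plus DMSO and 100% = medium plus DMSO without virus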); conditions: HEK293 RL24 IRF3 luciferase reporter, at 10 µM, stronger effect = higher value
# [8] = TLR3 IRF3 reporter activation blockers – cell-based, poly I:C stimulus, luciferase, 10K MLSCN set, primary screen (AID 602277); conditions: HEK293-TLR3 RL24 IRF3 luciferase reporter, at 10 µM, stronger effect = higher value
# Chain of Voltage-gated potassium channel subunit beta-2 (Rattus norvegicus) (P62483 whole entry, looked up): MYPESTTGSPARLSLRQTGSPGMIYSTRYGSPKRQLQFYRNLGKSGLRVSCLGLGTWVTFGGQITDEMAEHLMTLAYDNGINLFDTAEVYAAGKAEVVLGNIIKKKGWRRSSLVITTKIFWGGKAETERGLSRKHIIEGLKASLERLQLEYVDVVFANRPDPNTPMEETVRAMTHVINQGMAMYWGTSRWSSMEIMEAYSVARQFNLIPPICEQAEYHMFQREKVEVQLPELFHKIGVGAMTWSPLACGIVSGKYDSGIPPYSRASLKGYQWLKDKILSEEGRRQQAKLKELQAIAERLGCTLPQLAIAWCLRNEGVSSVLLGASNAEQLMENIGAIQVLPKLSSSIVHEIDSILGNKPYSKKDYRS
# Chain of Muscarinic acetylcholine receptor M4 (Homo sapiens) (P08173 whole entry, looked up): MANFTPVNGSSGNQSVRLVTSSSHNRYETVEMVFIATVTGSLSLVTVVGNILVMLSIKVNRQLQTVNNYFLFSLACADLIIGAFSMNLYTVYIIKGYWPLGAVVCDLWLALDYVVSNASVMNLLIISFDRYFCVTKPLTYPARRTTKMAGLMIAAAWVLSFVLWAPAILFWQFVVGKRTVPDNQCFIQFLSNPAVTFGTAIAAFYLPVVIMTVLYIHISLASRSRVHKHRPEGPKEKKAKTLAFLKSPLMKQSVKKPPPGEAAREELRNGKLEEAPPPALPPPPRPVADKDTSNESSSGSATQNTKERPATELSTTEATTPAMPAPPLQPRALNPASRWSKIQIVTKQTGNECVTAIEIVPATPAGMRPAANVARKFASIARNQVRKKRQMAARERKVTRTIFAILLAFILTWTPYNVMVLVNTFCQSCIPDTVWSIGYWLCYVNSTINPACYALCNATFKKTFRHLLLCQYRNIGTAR
SMILES,cell count [1],inhibition [1],inhibition of aggregation [2],nuclei count [2],inhibition [3],nuclei count [3],fluorescence slope [4],NADPH fluorescence slope [5],fluorescence slope [6],inhibition [7],inhibition [8]
O=S(=O)(c1ccc2c(c1)nc1n2CCC1)N1CCOCC1,519,-1.9% (inactive),-0.2% (inactive),96.3%,-18.9% (inactive),107%,-0.423 (inactive),2.5e-05 (inactive),0.00774 (inactive),-4.44% (inactive),13.8% (inactive)
COCCNC(=O)CN(C)S(=O)(=O)c1ccc2c(c1)OCCO2,577,-12.1% (inactive),-1.9% (inactive),101%,-59.8% (inactive),108%,-0.527 (inactive),1.9e-05 (inactive),0.00472 (inactive),11.9% (inactive),21.2% (inactive)
CCCCSc1nc2c(cnn2-c2ccc(Cl)cc2)c(=O)[nH]1,233,-0.3% (inactive),6.5% (inactive),103%,-23.4% (inactive),111%,-0.426 (inactive),-9.3e-05 (inactive),0.00579 (inactive),16.7% (inactive),16.6% (inactive)
Cc1c(NC(=O)CN2c3cccc4cccc(c34)S2(=O)=O)c(=O)n(-c2ccccc2)n1C,721,-7.1% (inactive),1.4% (inactive),103%,-119% (inactive),141%,-0.442 (inactive),-2.5e-05 (inactive),0.00478 (inactive),8.89% (inactive),15.5% (inactive)
CC1CCCC(NC(=O)CSc2ncccc2C(=O)O)C1C (stereo unspecified),660,-10% (inactive),7.4% (inactive),117%,-55.4% (inactive),112%,-0.566 (inactive),-8.3e-06 (inactive),0.00597 (inactive),13.9% (inactive),24.3% (inactive)
COc1ccccc1NC(=O)N(Cc1ccccc1)c1ccccn1,756,3.2% (inactive),-5.9% (inactive),93.7%,19.9% (inactive),114%,-0.581 (inactive),-7e-05 (inactive),0.00744 (inactive),-7.55% (inactive),-38.8% (inactive)

# Source: PubChem BioAssay
